E-sel inducer: E-selectin induction on HUVECs; P16581; HUVEC E-selectin immunofluorescence imaging; normalized: neutral wells 0, TNF-alpha wells 100; activation, % at 7.58 µM; 0.37% of 260,000 active; AID 686992;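 active = mean E-selectin-positive cell signal at least 10% of the positive control, reached in at least 60% of replicates, without over 20% cell loss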
Target sequence (P16581 whole entry, looked up): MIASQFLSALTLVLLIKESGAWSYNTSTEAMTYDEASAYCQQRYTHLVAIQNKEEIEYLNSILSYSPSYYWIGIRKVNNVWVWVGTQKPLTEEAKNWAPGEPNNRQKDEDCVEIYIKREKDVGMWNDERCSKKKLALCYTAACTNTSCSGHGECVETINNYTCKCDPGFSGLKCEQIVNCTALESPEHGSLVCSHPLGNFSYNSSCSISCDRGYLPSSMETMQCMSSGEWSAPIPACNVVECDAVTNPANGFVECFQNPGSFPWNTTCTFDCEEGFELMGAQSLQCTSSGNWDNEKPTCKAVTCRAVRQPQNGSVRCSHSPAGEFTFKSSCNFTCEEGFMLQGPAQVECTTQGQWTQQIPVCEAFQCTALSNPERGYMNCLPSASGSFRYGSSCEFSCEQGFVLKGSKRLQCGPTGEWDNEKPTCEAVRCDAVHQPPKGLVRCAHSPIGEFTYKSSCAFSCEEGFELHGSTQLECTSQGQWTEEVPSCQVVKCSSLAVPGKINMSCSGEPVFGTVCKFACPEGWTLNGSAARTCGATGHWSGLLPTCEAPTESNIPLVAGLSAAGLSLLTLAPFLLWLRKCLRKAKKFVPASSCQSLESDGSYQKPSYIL
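Assay system: HUVEC primary endothelial cells. Input: 3,000 HUVEC seeded per well. Doses: one compound dose added by pin transfer. Read-out basis: % PE-positive cells. Benchmarks: TNF-alpha high, DMSO low. Detection: immunofluorescence imaging. Buffer or medium: EGM-2, gelatin.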
Xi reactivation: reactivates the inactive X chromosome in mouse fibroblasts; XiGFP mouse fibroblasts, % GFP-positive cells imaging, 3 d; cells co-treated with 5-aza-dC sensitizer; scaled so ellipticine positive control = 100%; activation, % at 7.58 µM; 0.055% of 360,000 active;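 active = mean normalized replicate activation at least 10% and every replicate at or above 10%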;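 also: 0% = median of on-plate neutral control wells and 100% = ellipticine 6 µM median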
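assay system = SV40-immortalized XiGFP fibroblast cells, line 68-5-11 | buffer or medium = DMEM plus 5-aza-dC sensitizer | doses = single-point pinned compound dosing | times = 3-day compound exposure, then 15 min fixation at room temperature | benchmarks = positive control ellipticine, 6 µM final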
* hit, by the source's call; x = no result shown; ! = not confirmed by another sample. The full list was thinned out, with hits kept by preference.

SMILES	E-sel inducer	Xi reactivation
CC(C)NC(=O)Nc1cccc2c1O[C@@H](CN(C)C(=O)NC1CCCCC1)[C@@H](C)CN([C@@H](C)CO)C2=O	-8	0
COc1ccc(NC(=O)N(C)C[C@H]2Oc3c(NC(=O)NC4CCCCC4)cccc3C(=O)N([C@@H](C)CO)C[C@H]2C)cc1	0	-1
CC=Cc1ccc2n(c1=O)C[C@@H]1[C@@H](CO)[C@H](C(=O)NCc3ccccc3)N(CCC(F)(F)F)[C@H]21 (mixture of isomers)	0	0
COc1cc2sc(-c3ccccc3OC)c(-c3ccc(O)cc3)c2cc1OC	1	0
CNC[C@H]1Oc2ccc(NS(=O)(=O)c3c(C)noc3C)cc2CC(=O)N([C@H](C)CO)C[C@@H]1C	0	0
CN(C)S(=O)(=O)c1ccc(Cl)c(C(=O)Nc2nc3ccccc3[nH]2)c1	30*	0
C[C@H]1CN([C@@H](C)CO)C(=O)c2cc(NC(=O)Cc3cn(C)c4ccccc34)ccc2O[C@H]1CN(C)S(C)(=O)=O	-6	0
CO[C@H]1CN(C)C(=O)c2cc(NC(=O)NC(C)C)ccc2OC[C@@H](C)N(C(=O)C2CCC2)C[C@H]1C	0	0
CS(=O)(=O)N1[C@H](C#N)[C@H](c2ccccc2-c2ccccc2F)[C@@H]1CO	0	0
Cc1noc(C)c1NC(=O)Nc1cccc2c1O[C@@H](CN(C)C(=O)NC1CCCCC1)[C@@H](C)CN([C@@H](C)CO)C2=O	0	0
COc1ccc(S(=O)(=O)Nc2ccc3c(c2)C(=O)N([C@H](C)CO)C[C@H](C)[C@H](CN(C)C(=O)Nc2ccc(F)cc2)O3)cc1	-1	-1
C[C@H]1CN([C@@H](C)CO)C(=O)c2cc(C#Cc3ccccc3F)cnc2O[C@H]1CN(C)C(=O)C1CC1	1	0
Oc1ccc(Cl)cc1C=Nc1ccc2c3c(cccc13)CC2	24	30*
C[C@@H]1CN([C@@H](C)CO)C(=O)c2cc(NC(=O)CCN3CCOCC3)ccc2O[C@H]1CN(C)Cc1ccncc1	32*	0
C[C@H](C(=O)N(C)C[C@@H]1OCc2ccccc2-c2ccccc2C(=O)N([C@H](C)CO)C[C@H]1C)c1ccccc1	-1	-1
COc1ccc(S(=O)(=O)Nc2ccc3c(c2)CC(=O)N([C@H](C)CO)C[C@H](C)[C@@H](CN(C)C(=O)NC2CCCCC2)O3)cc1	53*	0
CCCCn1nc(NC(=O)CC(C)C)c2cc3cc(OC)ccc3nc21	56*	0
CCCNC(=O)C1CCN(S(=O)(=O)c2c(C)noc2/C=C\c2ccc(OC)cc2)CC1	0	0
COc1ccc(NC(=O)Nc2ccc3c(c2)C(=O)N([C@@H](C)CO)C[C@H](C)[C@H](CN(C)C)O3)cc1	-8	-1
CCCC#Cc1ccc2c(c1)O[C@@H](CN(C)CCC)[C@@H](C)CN([C@@H](C)CO)S2(=O)=O	85*	0
O=C(NCC1CC1)[C@@H]1[C@@H](CO)[C@@H]2Cn3c(ccc(-c4ccccc4F)c3=O)[C@H]1N2Cc1ccncc1	0	1
CCOC(=O)/C=c1\s/c(=C\c2ccccc2C)c(=O)n1CC(=O)NCc1ccc2c(c1)OCO2	x	0
COc1ccc(NC(=O)Nc2ccc3c(c2)C(=O)N([C@H](C)CO)C[C@H](C)[C@H](CN(C)S(=O)(=O)c2ccc(F)cc2)O3)cc1	7	0
O=S(=O)(NCc1cccnc1)c1ccc(Cl)c2ccccc12	27*	0
COc1cc(CC(=O)OCC(=O)Nc2ccccc2C#N)cc(OC)c1OC	7	0
SMILES	E-sel inducer	Xi reactivation
C[C@@H]1CN([C@H](C)CO)C(=O)Cc2cc(NC(=O)Cc3cn(C)c4ccccc34)ccc2O[C@@H]1CN(C)Cc1ccccc1	0	0
COc1ccc(/C=C\c2onc(C)c2S(=O)(=O)N2CCC(C(=O)NCc3ccco3)CC2)cc1	0	11*
Cc1ccc(C)c(S(=O)(=O)N2CCCC2CNC(=O)C(=O)NCCc2ccco2)c1 (stereo not drawn)	0	0
C[C@@H]1CN([C@@H](C)CO)C(=O)c2cc(NC(=O)Nc3ccc(F)cc3)ccc2O[C@@H]1CN(C)S(=O)(=O)c1cccs1	161*	0
C[C@H](CO)N1C[C@H](C)[C@@H](CN(C)Cc2ccc(C(=O)O)cc2)Oc2c(NC(=O)c3cnccn3)cccc2C1=O	-3	0
N/C(=N\OC(=O)Nc1ccccc1)c1cccc(C(F)(F)F)c1	x	0
C[C@H]1CCCCO[C@H](CN(C)C(=O)Nc2ccc(C(F)(F)F)cc2)[C@@H](C)CN([C@@H](C)CO)C(=O)c2cc(NC(=O)Nc3cccc4ccccc34)ccc2O1	0	0
Cc1noc(C)c1S(=O)(=O)N(C)C[C@@H]1Oc2ccc(NC(=O)Nc3ccc(F)cc3)cc2CC(=O)N([C@@H](C)CO)C[C@H]1C	0	0
CNC[C@H]1Oc2ccc(NS(C)(=O)=O)cc2CC(=O)N([C@H](C)CO)C[C@@H]1C	0	0
C[C@@H]1CN([C@@H](C)CO)C(=O)c2cc(NC(=O)Nc3ccccc3)ccc2O[C@@H]1CN(C)C(=O)Nc1ccc(C(F)(F)F)cc1	51*	0
Cc1ccc(-c2cn3nc(-c4ccccc4)c(-c4ccccc4)nc3n2)cc1	x	78*
Cc1cc(F)ccc1S(=O)(=O)N1CCCCC1CCNC(=O)C(=O)NCc1ccccn1 (stereo not drawn)	75*	0
C[C@@H]1CN([C@@H](C)CO)C(=O)Cc2cc(NC(=O)Nc3ccccc3)ccc2O[C@H]1CN(C)Cc1ccc(C(=O)O)cc1	0	-1
CC1CCCCN1Cc1c(O)ccc2c(=O)c(-c3ccc(Br)cc3)coc12 (stereo not drawn)	40*	0
C[C@@H]1CN([C@H](C)CO)S(=O)(=O)c2ccc(-c3ccncc3)cc2O[C@@H]1CN(C)C(=O)C1CCC1	1	-1
CNC(=O)C[C@H]1CC[C@H]2[C@@H](COc3ccc(NC(=O)Nc4cccc(C)c4)cc3C(=O)N2C)O1	0	0
Cc1ccccc1S(=O)(=O)N1CC[C@@H]2[C@@H](CO)Nc3ccc(-c4cccc(F)c4)cc3[C@@H]21	3	0
COc1ccc(OC)c(NC(=O)c2csc(Cl)c2OC)c1	38*	0
C[C@@H]1CN([C@H](C)CO)C(=O)c2cc(NS(=O)(=O)c3ccccc3)ccc2O[C@H]1CN(C)C(=O)NC1CCCCC1	40*	0
C[C@H](CO)N1C[C@H](C)[C@@H](CN(C)C(=O)NC2CCCCC2)Oc2ccc(NS(=O)(=O)c3ccccc3)cc2C1=O	49*!	0
CC1(C)Cc2ccccc2-c2nc3n(c(=O)c21)CCS3	77*	0
C[C@@H]1CN([C@@H](C)CO)C(=O)c2cc(NS(=O)(=O)c3ccccc3)ccc2O[C@@H]1CN(C)C(=O)NC1CCCCC1	14	0
Cc1noc(C)c1S(=O)(=O)Nc1ccc2c(c1)C(=O)N([C@@H](C)CO)C[C@@H](C)[C@H](CN(C)Cc1ccc3c(c1)OCO3)O2	1	0
CS(=O)(=O)c1ccccc1-c1csc(N2CCC(C(N)=O)CC2)n1	41*	0
Cc1ccc(NC(=O)c2cc(C)nc3ccccc23)cc1	x	0
CCCN(C)C[C@H]1Oc2cc(-c3ccc(C#N)cc3)ccc2S(=O)(=O)N([C@@H](C)CO)C[C@H]1C	-1	0
